Test [1] addresses GABA-A receptor; anion channel. As to the kind of experiment: Binding affinity was determined by displacement of [3H]flumazenil from rat cortex homogenates. Type of test: functional. In a few lines: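 Displacement of [3H]flumazenil from rat cortex homogenates. Values are averages (±SD); some analogues were run once as a single set of triplicates. NA means an IC50 was not achieved at the highest dose tested.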
(In general: Displacement assays read how much labelled ligand stays bound in the presence of the test substance.)

The species named for another test is Rattus norvegicus. As to the kind of experiment: Rat behavioral spontaneous Locomotor Activity; Not significant. The test is classed as functional, organism-based. In a few lines: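 Male Sprague-Dawley rats received the test drug iv in 50% aqueous PEG-400, which also served as the control vehicle. They were then placed in an automated activity monitor, and movement time, total distance and vertical activity were recorded over 15 min. Each drug was compared against vehicle, and NS marks a difference that was not significant.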

For test [2], the target named is T1, Gamma-aminobutyric acid receptor subunit alpha-5 (Homo sapiens) (UniProt P31644).
T1 sequence (whole entry): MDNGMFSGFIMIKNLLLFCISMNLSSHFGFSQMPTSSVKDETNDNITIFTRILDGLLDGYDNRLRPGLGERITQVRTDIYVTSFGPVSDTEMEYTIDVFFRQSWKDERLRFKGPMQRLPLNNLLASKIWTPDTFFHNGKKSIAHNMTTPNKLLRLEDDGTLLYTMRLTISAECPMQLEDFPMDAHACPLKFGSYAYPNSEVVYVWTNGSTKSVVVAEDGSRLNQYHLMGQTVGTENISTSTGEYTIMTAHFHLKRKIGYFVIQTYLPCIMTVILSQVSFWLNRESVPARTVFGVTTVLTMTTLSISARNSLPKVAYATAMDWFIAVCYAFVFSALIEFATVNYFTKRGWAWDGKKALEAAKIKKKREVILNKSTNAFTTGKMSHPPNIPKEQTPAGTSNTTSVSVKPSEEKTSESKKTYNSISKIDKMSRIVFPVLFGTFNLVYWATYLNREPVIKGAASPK
As to the kind of experiment: Maximum percent potentiation against gamma-aminobutyric acid (GABA) A receptor, alpha 5. To be noted: Xenopus laevis. Summed up: (§1)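 Xenopus laevis oocytes were injected with human cRNA for the α, β and γ subunits needed to express each receptor subtype (α1, α2, α3 or α5). Electrophysiological recording was used to read potentiation, and the effective concentration and maximal percent potentiation were derived from it.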

In test [3] the target is T2, Gamma-aminobutyric acid receptor subunit alpha-1 (Homo sapiens) (UniProt P14867).
T2 sequence (whole entry): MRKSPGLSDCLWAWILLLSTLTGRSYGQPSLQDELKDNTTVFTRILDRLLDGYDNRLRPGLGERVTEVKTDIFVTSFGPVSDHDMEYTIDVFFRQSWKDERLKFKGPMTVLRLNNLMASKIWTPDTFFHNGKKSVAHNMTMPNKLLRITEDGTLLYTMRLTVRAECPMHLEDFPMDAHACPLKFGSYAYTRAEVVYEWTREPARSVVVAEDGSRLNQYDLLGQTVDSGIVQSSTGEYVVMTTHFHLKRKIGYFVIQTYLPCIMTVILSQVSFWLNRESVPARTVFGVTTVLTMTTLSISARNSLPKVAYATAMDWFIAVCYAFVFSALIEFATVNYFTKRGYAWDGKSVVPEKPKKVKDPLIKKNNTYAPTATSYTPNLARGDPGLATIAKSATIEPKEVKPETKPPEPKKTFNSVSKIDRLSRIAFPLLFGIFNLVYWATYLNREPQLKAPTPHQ
As to the kind of experiment: Maximum percent potentiation against gamma-aminobutyric acid (GABA) A receptor, alpha 1. To be noted: Xenopus laevis. In a few lines:
as §1

Test [4] has as its target T3, Gamma-aminobutyric acid receptor subunit alpha-3 (Homo sapiens, UniProt P34903).
T3 sequence (P34903 whole entry): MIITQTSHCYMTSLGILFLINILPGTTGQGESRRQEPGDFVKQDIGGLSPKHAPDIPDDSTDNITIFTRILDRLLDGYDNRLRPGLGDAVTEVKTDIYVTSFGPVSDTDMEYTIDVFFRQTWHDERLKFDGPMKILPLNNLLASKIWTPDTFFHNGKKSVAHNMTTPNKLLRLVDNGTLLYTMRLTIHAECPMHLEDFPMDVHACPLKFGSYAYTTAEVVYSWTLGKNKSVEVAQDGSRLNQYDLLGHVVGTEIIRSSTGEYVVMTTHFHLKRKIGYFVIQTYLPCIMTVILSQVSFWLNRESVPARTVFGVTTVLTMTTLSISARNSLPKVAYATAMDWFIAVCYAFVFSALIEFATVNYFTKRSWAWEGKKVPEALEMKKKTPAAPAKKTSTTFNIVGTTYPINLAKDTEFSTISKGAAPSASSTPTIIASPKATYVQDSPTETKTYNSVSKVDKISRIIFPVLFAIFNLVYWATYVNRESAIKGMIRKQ
As to the kind of experiment: Effective concentration against gamma-aminobutyric acid (GABA) A receptor, alpha 3. The arrangement: species or system Xenopus laevis. In a few lines:
as §1

Test [5] deals with T4, Gamma-aminobutyric acid receptor subunit alpha-2 (Homo sapiens) (UniProt P47869).
T4 sequence (whole entry): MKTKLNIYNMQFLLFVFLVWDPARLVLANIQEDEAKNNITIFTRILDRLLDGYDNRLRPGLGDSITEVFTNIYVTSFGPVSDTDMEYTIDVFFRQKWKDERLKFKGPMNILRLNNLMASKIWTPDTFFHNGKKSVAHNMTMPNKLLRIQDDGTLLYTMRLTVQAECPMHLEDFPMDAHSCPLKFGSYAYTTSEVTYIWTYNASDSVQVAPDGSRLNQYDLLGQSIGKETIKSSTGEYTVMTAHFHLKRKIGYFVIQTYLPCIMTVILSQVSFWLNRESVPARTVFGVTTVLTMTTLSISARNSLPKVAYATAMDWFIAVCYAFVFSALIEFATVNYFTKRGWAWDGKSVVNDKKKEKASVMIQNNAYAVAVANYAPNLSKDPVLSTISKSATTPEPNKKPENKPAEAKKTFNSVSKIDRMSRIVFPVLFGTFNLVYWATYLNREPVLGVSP
As to the kind of experiment: Maximum percent potentiation against gamma-aminobutyric acid (GABA) A receptor, alpha 2. To be noted: Xenopus laevis. In a few lines: as §1

Test [6] addresses T5, Gamma-aminobutyric acid receptor subunit alpha-3 (Homo sapiens) (UniProt P34903).
T5 sequence (whole entry): T3 sequence (P34903 whole entry)
As to the kind of experiment: Maximum percent potentiation against gamma-aminobutyric acid (GABA) A receptor, alpha 3. To be noted: Xenopus laevis. In a few lines:
as §1

The target in test [7] is T6, Gamma-aminobutyric acid receptor subunit alpha-2 (Homo sapiens, UniProt P47869).
T6 sequence (P47869 whole entry): T4 sequence (whole entry)
As to the kind of experiment: Effective concentration against gamma-aminobutyric acid (GABA) A receptor, alpha 2. The arrangement: species or system Xenopus laevis. Summed up: as §1

The target of test [8] is T7, Gamma-aminobutyric acid receptor subunit alpha-1 (Homo sapiens, UniProt P14867).
T7 sequence (P14867 whole entry): T2 sequence (whole entry)
As to the kind of experiment: Effective concentration against gamma-aminobutyric acid (GABA) A receptor, alpha 1. More on the design: species or system Xenopus laevis. Summed up:
as §1

Test [9] concerns the target GABA-A receptor; anion channel (Rattus norvegicus) (UniProt O09028+P15431+P18506+P18508+P19969+P20236+P23574+P23576+P28471+P28473+P30191+P62813+P63079+P63138+Q91ZM7+Q9ES14). As to the kind of experiment: Binding affinity by displacement of [3H]flumazenil from rat cortex homogenates; Not active. Type of test: functional. In a few lines:
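Displacement of [3H]flumazenil from rat cortex homogenates. […] Values are averages (±SD); some analogues were run once as a single set of triplicates. NA means an IC50 was not achieved at the highest dose tested.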

The source made the active and inactive calls. No cut-off for these calls is given here.

Regarding `Oc1nc2c(c3nc(-c4ccccc4F)cn13)CN(Cc1ccncc1)CC2`, in test [1], the Ki (in general, a dissociation constant, usually derived from enzyme kinetics or from competition with a known ligand) turned out to be 0.9 nM. Further, in the test listed under Rattus norvegicus, the NS result is “inactive”. The Activity was 0% in [2], 17% in test [3], 42% in [5] and 58% in test [6]. For the same compound, the EC50 – broadly, the concentration giving half of the maximal effect – was found to be 33 nM in test [4], 99 nM in [7] and 53 nM in test [8].

As to `CCC(=O)N1CCc2nc(O)n3cc(-c4ccc(OC)cc4)nc3c2C1`, the NA entry in test [9] is “inactive”.

The values are drawn from ChEMBL document CHEMBL1135642, “Synthesis and biological evaluation of 7,8,9,10-tetrahydroimidazo[1,2-c]pyrido[3,4-e]pyrimdin-5(6H)-ones as functionally selective ligands of the benzodiazepine receptor site on the GABA(A) receptor” (J Med Chem, 2002).
